Source: ChEMBL document CHEMBL1139875, “Discovery of 4-aminobutyric acid derivatives possessing anticonvulsant and antinociceptive activities: a hybrid pharmacophore approach” (2007)
Activity calls are given as the source filed them. The rule behind the calls is not given here.

test system: Rattus norvegicus; experiment: Anti-cold allodynia effect in Sprague-Dawley rat CCI model assessed as duration of paw withdrawal 100 mg/kg, ip after 2.5 hr; format: functional; details: route intraperitoneal
Outline: (§1)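 CCI by sciatic nerve ligation under pentobarbital (65 mg/kg i.p.). Rats tested at baseline and 9 days post-surgery; those with allodynia dosed i.p. 100 mg/kg, vehicle 30% v/v PEG 400 in water. Acetone (100-200 µL) misted on midplantar affected paw; withdrawal duration recorded, three samples averaged, at least 3 min apart; n = 4.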

Structure (SMILES) | Activity
Nc1nnc(-c2cccc(Cl)c2Cl)c(N)n1 [LAMOTRIGINE] | 23.7 s
CN(C)c1ccc(/C=N/NC(=O)NCCCC(=O)O)cc1 | 18.1 s

test system: Rattus norvegicus; experiment: Effect on spontaneous pain in Sprague-Dawley rat SNL model assessed as duration of paw withdrawal at 100 mg/kg, ip after 2.5 hrs; format: functional; details: route intraperitoneal
Outline: (§2)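 Rats underwent left L5 spinal nerve ligation (Kim and Chung) under i.p. pentobarbital (65 mg/kg). Spontaneous pain is recorded for 5 min after 10 min acclimatization, as cumulative duration the ipsilateral paw is lifted, excluding locomotor lifts. Dosing is 100 mg/kg i.p. in 30% v/v PEG 400/water, with testing at 0.5–2.5 h. Four rats, mean ± SEM versus predrug, one-way ANOVA with Bonferroni.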

Structure (SMILES) | Activity
O=C(O)CCCNC(=O)N/N=C1\C(=O)Nc2ccccc21 | 9.8 s
Nc1nnc(-c2cccc(Cl)c2Cl)c(N)n1 [LAMOTRIGINE] | 24.4 s
CN(C)c1ccc(/C=N/NC(=O)NCCCC(=O)O)cc1 | 43 s

test system: Mus musculus; experiment: Anticonvulsant activity in Swiss Albino mouse at 300 mg/kg, ip after 0.5 hr by scPIC test; format: functional, organism-based; set-up: dose 300 mg/kg; details: not given
Outline: (§3)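 Mice (Swiss, 20-25 g) given i.p. doses of 30, 100 and 300 mg/kg under ADD program protocols, three per group, examined at 0.5 and 4 h in MES, scPTZ, scSTY or scPIC seizure tests. Value is the minimum dose protecting half or more of the mice.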

Structure (SMILES) | Activity
O=C(O)CCCNC(=O)N/N=C1\C(=O)Nc2ccccc21 | Active

test system: Rattus norvegicus; experiment: Anti-dynamic allodynia effect in Sprague-Dawley rat SNL model assessed as latency to paw withdrawal 100 mg/kg, ip after 2.5 hrs; format: functional; details: route intraperitoneal
Outline: (§4)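 Left L5 spinal nerve ligation rats, tested preoperatively and 9 days postoperatively, then given 100 mg/kg i.p. (vehicle 30% v/v PEG 400 in water). After 10 min acclimatization, plantar surface of affected paw stroked mildly with a cotton-bud; paw lift response recorded. n = 4; retested 0.5-2.5 h post-dose.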

Structure (SMILES) | Activity
Nc1nnc(-c2cccc(Cl)c2Cl)c(N)n1 [LAMOTRIGINE] | 0.64 s
CN(C)c1ccc(/C=N/NC(=O)NCCCC(=O)O)cc1 | 1.82 s

test system: Rattus norvegicus; experiment: Anti-cold allodynia effect in Sprague-Dawley rat CCI model assessed as duration of paw withdrawal 100 mg/kg, ip after 2 hr; format: functional; details: route intraperitoneal; outline: as §1

Structure (SMILES) | Activity
Nc1nnc(-c2cccc(Cl)c2Cl)c(N)n1 [LAMOTRIGINE] | 29.9 s
CN(C)c1ccc(/C=N/NC(=O)NCCCC(=O)O)cc1 | 17.9 s

test system: Mus musculus; experiment: Anticonvulsant activity in Swiss Albino mouse at 300 mg/kg, ip after 4 hrs by MES test; format: functional, organism-based; set-up: dose 300 mg/kg; details: not given; outline: as §3

Structure (SMILES) | Activity
O=C(O)CCCNC(=O)N/N=C1\C(=O)Nc2ccccc21 | Active
CN(C)c1ccc(/C=N/NC(=O)NCCCC(=O)O)cc1 | inactive

test system: Rattus norvegicus; experiment: Antihyperalgesic effects in Sprague-Dawley rat SNL model assessed as duration of paw withdrawal at 100 mg/kg, ip after 2 hrs, ip; format: functional; details: route intraperitoneal
Outline: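 L5 SNL rats (n = 4), dosed 100 mg/kg i.p. (vehicle 30% v/v PEG 400 in water). Pin-prick to midplantar ipsilateral left hindpaw; withdrawal duration, mean of three responses; ≥2 s defined abnormal. Mean ± SEM; one-way ANOVA with Bonferroni versus predrug.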

Structure (SMILES) | Activity
O=C(O)CCCNC(=O)N/N=C1\C(=O)Nc2ccccc21 | 19.7 s
Nc1nnc(-c2cccc(Cl)c2Cl)c(N)n1 [LAMOTRIGINE] | 6.4 s
CN(C)c1ccc(/C=N/NC(=O)NCCCC(=O)O)cc1 | 4.4 s

test system: Rattus norvegicus; experiment: Anti-cold allodynia effect in Sprague-Dawley rat SNL model assessed as duration of paw withdrawal 100 mg/kg, ip after 2.5 hrs; format: functional; details: route intraperitoneal
Outline: (§5)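 Left L5 spinal nerve ligation under pentobarbital (65 mg/kg i.p.). Allodynic rats dosed i.p. 100 mg/kg, vehicle 30% v/v PEG 400 in water. Acetone (100-200 µL) misted onto midplantar affected paw after 10 min acclimatization; paw withdrawal duration, mean of three samples at least 3 min apart; n = 4 rats.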

Structure (SMILES) | Activity
O=C(O)CCCNC(=O)N/N=C1\C(=O)Nc2ccccc21 | 41.2 s
Nc1nnc(-c2cccc(Cl)c2Cl)c(N)n1 [LAMOTRIGINE] | 18.4 s

test system: Mus musculus; experiment: Anticonvulsant activity in Swiss Albino mouse at 300 mg/kg, ip after 4 hrs by scSTY test; format: functional, organism-based; set-up: dose 300 mg/kg; details: not given; outline: as §3

Structure (SMILES) | Activity
O=C(O)CCCNC(=O)N/N=C1\C(=O)Nc2ccccc21 | inactive
CN(C)c1ccc(/C=N/NC(=O)NCCCC(=O)O)cc1 | inactive

test system: Rattus norvegicus; experiment: Anti-cold allodynia effect in Sprague-Dawley rat CCI model assessed as duration of paw withdrawal 100 mg/kg, ip after 1.5 hr; format: functional; details: route intraperitoneal; outline: as §1

Structure (SMILES) | Activity
Nc1nnc(-c2cccc(Cl)c2Cl)c(N)n1 [LAMOTRIGINE] | 32.4 s
CN(C)c1ccc(/C=N/NC(=O)NCCCC(=O)O)cc1 | 14.4 s

test system: Mus musculus; experiment: Anticonvulsant activity in Swiss Albino mouse at 30 mg/kg, ip after 0.5 hr by scPIC test; format: functional, organism-based; set-up: dose 30 mg/kg; details: not given; outline: as §3

Structure (SMILES) | Activity
CN(C)c1ccc(/C=N/NC(=O)NCCCC(=O)O)cc1 | Active

test system: Mus musculus; experiment: Neurotoxicity in Swiss Albino mouse at 300 mg/kg, ip after 4 hrs by rotarod test; format: functional, organism-based; set-up: dose 300 mg/kg; details: not given
Outline: (§6)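 Swiss mice (20-25 g) are trained on an accelerating rotorod (10 rpm, 3.2 cm rod), then injected i.p. at 30, 100 or 300 mg/kg, with three per group. Neurotoxicity means failure to keep equilibrium for at least 1 min in each of three trials, checked at 0.5 and 4 h. The value reported is the minimum dose affecting half or more of the mice.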

Structure (SMILES) | Activity
O=C(O)CCCNC(=O)N/N=C1\C(=O)Nc2ccccc21 | Active
CN(C)c1ccc(/C=N/NC(=O)NCCCC(=O)O)cc1 | inactive

test system: Mus musculus; experiment: Analgesic activity in Swiss Albino mouse assessed as number of acetic acid-induced writhing per 30 min after 100 mg/kg, ip; format: functional; details: route intraperitoneal
Outline: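 Mice in groups of six dosed i.p. at 100 mg/kg, controls receiving 30% v/v PEG 400 in water. Writhing induced by i.p. 0.1 mL of 3% v/v acetic acid 1 h after drug. Writhes (abdominal stretch with at least one hind limb extended) counted over 30 min; % inhibition calculated. Mean ± SEM, Student's t test.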

Structure (SMILES) | Activity
O=C(O)CCCNC(=O)N/N=C1\C(=O)Nc2ccccc21 | 47.3
CN(C)c1ccc(/C=N/NC(=O)NCCCC(=O)O)cc1 | 13

test system: Rattus norvegicus; experiment: Effect on spontaneous pain in Sprague-Dawley rat SNL model assessed as duration of paw withdrawal at 100 mg/kg, ip after 1 hr; format: functional; details: route intraperitoneal; outline: as §2

Structure (SMILES) | Activity
O=C(O)CCCNC(=O)N/N=C1\C(=O)Nc2ccccc21 | 0.9 s
Nc1nnc(-c2cccc(Cl)c2Cl)c(N)n1 [LAMOTRIGINE] | 13.3 s
CN(C)c1ccc(/C=N/NC(=O)NCCCC(=O)O)cc1 | 21.2 s

test system: Rattus norvegicus; experiment: Anti-dynamic allodynia effect in Sprague-Dawley rat SNL model assessed as latency to paw withdrawal 100 mg/kg, ip after 2 hrs; format: functional; details: route intraperitoneal; outline: as §4

Structure (SMILES) | Activity
Nc1nnc(-c2cccc(Cl)c2Cl)c(N)n1 [LAMOTRIGINE] | 0.7 s
CN(C)c1ccc(/C=N/NC(=O)NCCCC(=O)O)cc1 | 2.9 s

test system: Mus musculus; experiment: Neurotoxicity in Swiss Albino mouse at 100 mg/kg, ip after 0.5 hr by rotarod test; format: functional, organism-based; set-up: dose 100 mg/kg; details: not given; outline: as §6

Structure (SMILES) | Activity
O=C(O)CCCNC(=O)N/N=C1\C(=O)Nc2ccccc21 | Active

test system: Rattus norvegicus; experiment: Effect on spontaneous pain in Sprague-Dawley rat SNL model assessed as duration of paw withdrawal at 100 mg/kg, ip after 2 hrs; format: functional; details: route intraperitoneal; outline: as §2

Structure (SMILES) | Activity
O=C(O)CCCNC(=O)N/N=C1\C(=O)Nc2ccccc21 | 0.7 s
Nc1nnc(-c2cccc(Cl)c2Cl)c(N)n1 [LAMOTRIGINE] | 22.9 s
CN(C)c1ccc(/C=N/NC(=O)NCCCC(=O)O)cc1 | 29.2 s

test system: Rattus norvegicus; experiment: Anti-cold allodynia effect in Sprague-Dawley rat SNL model assessed as duration of paw withdrawal 100 mg/kg, ip after 1 hrs; format: functional; details: route intraperitoneal; outline: as §5

Structure (SMILES) | Activity
O=C(O)CCCNC(=O)N/N=C1\C(=O)Nc2ccccc21 | 16.3 s
Nc1nnc(-c2cccc(Cl)c2Cl)c(N)n1 [LAMOTRIGINE] | 9.2 s

test system: Rattus norvegicus; experiment: Effect on spontaneous pain in Sprague-Dawley rat SNL model assessed as duration of paw withdrawal at 100 mg/kg, ip after 1.5 hrs; format: functional; details: route intraperitoneal; outline: as §2

Structure (SMILES) | Activity
O=C(O)CCCNC(=O)N/N=C1\C(=O)Nc2ccccc21 | 0.9 s
Nc1nnc(-c2cccc(Cl)c2Cl)c(N)n1 [LAMOTRIGINE] | 2.6 s
CN(C)c1ccc(/C=N/NC(=O)NCCCC(=O)O)cc1 | 16.4 s

test system: Mus musculus; experiment: Anticonvulsant activity in Swiss Albino mouse at 100 mg/kg, ip after 4 hrs by scPIC test; format: functional, organism-based; set-up: dose 100 mg/kg; details: not given; outline: as §3

Structure (SMILES) | Activity
CN(C)c1ccc(/C=N/NC(=O)NCCCC(=O)O)cc1 | Active

test system: Mus musculus; experiment: Anticonvulsant activity in Swiss Albino mouse at 300 mg/kg, ip after 0.5 hr by MES test; format: functional, organism-based; set-up: dose 300 mg/kg; details: not given; outline: as §3

Structure (SMILES) | Activity
O=C(O)CCCNC(=O)N/N=C1\C(=O)Nc2ccccc21 | Active
CN(C)c1ccc(/C=N/NC(=O)NCCCC(=O)O)cc1 | inactive

test system: Mus musculus; experiment: Neurotoxicity in Swiss Albino mouse at 300 mg/kg, ip after 0.5 hr by rotarod test; format: functional, organism-based; set-up: dose 300 mg/kg; details: not given; outline: as §6

Structure (SMILES) | Activity
CN(C)c1ccc(/C=N/NC(=O)NCCCC(=O)O)cc1 | inactive

test system: Rattus norvegicus; experiment: Effect on spontaneous pain in Sprague-Dawley rat SNL model assessed as duration of paw withdrawal at 100 mg/kg, ip after 0.5 hr; format: functional; details: route intraperitoneal; outline: as §2

Structure (SMILES) | Activity
O=C(O)CCCNC(=O)N/N=C1\C(=O)Nc2ccccc21 | 1.2 s
Nc1nnc(-c2cccc(Cl)c2Cl)c(N)n1 [LAMOTRIGINE] | 15.6 s
CN(C)c1ccc(/C=N/NC(=O)NCCCC(=O)O)cc1 | 12.4 s

test system: Mus musculus; experiment: Anticonvulsant activity in Swiss Albino mouse at 300 mg/kg, ip after 0.5 hr by scSTY test; format: functional, organism-based; set-up: dose 300 mg/kg; details: not given; outline: as §3

Structure (SMILES) | Activity
O=C(O)CCCNC(=O)N/N=C1\C(=O)Nc2ccccc21 | inactive
CN(C)c1ccc(/C=N/NC(=O)NCCCC(=O)O)cc1 | inactive

test system: Rattus norvegicus; experiment: Anti-cold allodynia effect in Sprague-Dawley rat SNL model assessed as duration of paw withdrawal 100 mg/kg, ip after 0.5 hr; format: functional; details: route intraperitoneal; outline: as §5

Structure (SMILES) | Activity
O=C(O)CCCNC(=O)N/N=C1\C(=O)Nc2ccccc21 | 11 s
Nc1nnc(-c2cccc(Cl)c2Cl)c(N)n1 [LAMOTRIGINE] | 19.2 s

test system: Mus musculus; experiment: Anticonvulsant activity in Swiss Albino mouse at 300 mg/kg, ip after 4 hrs by scPIC test; format: functional, organism-based; set-up: dose 300 mg/kg; details: not given; outline: as §3

Structure (SMILES) | Activity
O=C(O)CCCNC(=O)N/N=C1\C(=O)Nc2ccccc21 | Active

test system: Rattus norvegicus; experiment: Anti-cold allodynia effect in Sprague-Dawley rat CCI model assessed as duration of paw withdrawal 100 mg/kg, ip after 1 hr; format: functional; details: route intraperitoneal; outline: as §1

Structure (SMILES) | Activity
Nc1nnc(-c2cccc(Cl)c2Cl)c(N)n1 [LAMOTRIGINE] | 33.6 s
CN(C)c1ccc(/C=N/NC(=O)NCCCC(=O)O)cc1 | 19.7 s
